Laboratory results taken from ChEMBL document CHEMBL4513216, “Probing the Open Global Health Chemical Diversity Library for Multistage-Active Starting Points for Next-Generation Antimalarials” (ACS Infect Dis, 2020).

Test: Toxicity liver stage against HepG2, at 10uM
Type: cell-based
Design: test concentration 10 uM, cell line HepG2-A16-CD81EGFP
Details: human, HepG2-A16-CD81EGFP cells; read-out: INHIBITION
How it was run: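 Uninfected HepG2-A16-CD81EGFP cells, 3 × 10^3 per well, 1536-well, plated on prespotted compound at 10 μM final, parasite-free screening media added to match infected plates; puromycin 10 μM positive, DMSO 0.5% negative; run in parallel with 48 h PbLuc assay at 37 °C, 5% CO2; viability by CellTiter-Glo luminescence, normalized to controls.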

Compound	cytotoxicity at 10 µM
CC(C)(C)n1ncc2c(=O)n(CC(=O)NCc3ccccc3Cl)cnc21	-9.03%
FC(F)(F)c1ccc2nc([C@H]3CCN(C4CCCCC4)C3)[nH]c2c1	-0.668%
Cn1c(CN2CCCCC2)cc(=O)c(O)c1CN1CCCCC1	-2.34%
CC(C)n1ncc2c1NC(=O)CC21C(=O)Nc2c(Cl)ccc(Cl)c21 (stereo not given)	1.19%
O=C(Nc1nc2c(s1)CN(S(=O)(=O)C1CC1)CC2)c1ccc(Cl)s1	21.3%
Cn1cc(S(=O)(=O)NCCc2ccsc2)cn1	5.26%
CC(=O)NCC(=O)N1Cc2cc(-c3cc[nH]n3)ccc2C1c1cnco1 (stereo not given)	13.5%
O=C(c1cnccn1)N1CC[C@H]2[C@H]1CCN2S(=O)(=O)C1CC1	-168%
O=C(c1cc(F)cc(F)c1)N1CCC2(CC1)CC2	5.04%
O=C(c1nn[nH]c1Nc1ccc(Cl)cc1)N1CCCCCC1	34.5%
Cc1cccc(CN2CCCC2c2cccc(Nc3nccs3)n2)c1 (stereo not given)	0.81%
CC1CCN(c2ncc(-c3ccccc3F)c(-c3nccn3C)n2)CC1	27.1%
CCN(CC)S(=O)(=O)N1CC[C@H](c2ccccc2)[C@@H]2[C@H]1CCCCN2C	3.74%
Nc1cc(-c2cccs2)nn(CC(=O)N2CCc3ccccc32)c1=O	-10%
c1cnc(N2CCCC(c3cc4cccnc4[nH]3)C2)nc1 (stereo not given)	-9.42%
CSc1ccc(CN2CCCC3(CNC(=O)c4ccccc4O3)C2)cc1 (stereo not given)	3.52%
Cc1cc(C)c2cc(CNC3CCCCC3)c3nn(C)c(=O)n3c2c1	-4.55%
COc1ccc(C2Nc3cc(Cl)ccc3C3=NCCN32)cc1OC (stereo not given)	1.05%
COC(=O)CC(NC(=O)c1cccc(CS(C)(=O)=O)c1)c1cccs1 (stereo not given)	-44.8%
O=C(O)c1ccc(S(=O)(=O)Nc2cnn(CC(F)(F)F)c2)cc1	-7.52%
CCN1CCOC(CNCc2ccc(C)s2)C1 (stereo not given)	2.35%
O=C(NC1CCN(CC2CC2)C1)N1CCC(OC2CCCCC2)CC1 (stereo not given)	4.75%

Compound	cytotoxicity at 10 µM
COc1cccc(-c2ccc(CNC(=O)c3ccc(=O)n(C)c3)cc2)c1	22.3%
c1cc(N2CCC(CN3CCOCC3)CC2)c2sccc2n1	10.8%
CCc1cnc(CNC(=O)NCCc2ccc(O)cc2)s1	2.31%
Cc1cc(C)c(CNC(=O)NCCNc2cnccn2)c(=O)[nH]1	-43.6%
COc1ncc(NCc2ccc(Cl)c(Cl)c2)cc1C(N)=O	32.7%
CC(NC(=O)CN1CCN(c2ccncc2Cl)CC1)c1ccco1 (stereo not given)	-6.02%
COCCNc1ccccc1CNC(=O)NCc1nc(C)c(C)s1	5.75%
O=C(c1cnc(OCC(F)(F)F)c(Cl)c1)N1CCc2ccc(O)cc2C1	-5.38%
Cc1cnn(Cc2cc(F)ccc2F)c1NC(=O)CNC(=O)C1CC1	2.3%
Cc1n[nH]c(C)c1C1COCCN1c1ncnc2sccc12 (stereo not given)	23.1%
Cc1ccc(NC(=O)NCC2(N3CCOCC3)CCSC2)c(C)c1 (stereo not given)	1.15%
Cc1ccc(S(=O)(=O)N2CCCCC(N3CCN(C)CC3)C2)cc1F (stereo not given)	6.24%
CCOCCN1CCN(Cc2nnc(C3CC3)o2)CC1C (stereo not given)	12.9%
CCc1noc(C(C)N(C)CC(=O)Nc2ccc(Br)cc2C)n1 (stereo not given)	19.6%
C1=C(c2c[nH]c3ncccc23)CCN(Cc2nnc(C3CC3)o2)C1	30.7%
Cc1cc(NCC2(O)CCOCC2)nc2ccccc12	-8.98%
CCC(Nc1ccc(Oc2ccc(C#N)cc2OC)cc1)C(N)=O (stereo not given)	65.7%
CC(=O)N(CCc1nc(-c2cc(C(N)=O)oc2C)cs1)C(C)C	0.988%
CNC(=O)CCN1CCCCCC1c1ccc(C)o1 (stereo not given)	-10.2%
O=C(c1cc[nH]n1)N(Cc1ccccc1)CC1CCC1	-6.74%
COCCN1CCC(CNC(=O)c2cc(Cl)c[nH]2)CC1	5.2%
CCC(C(=O)Nc1ccc2nc(C)oc2c1)N1CCCC1=O (stereo not given)	-41.9%

Compound	cytotoxicity at 10 µM
O=C1NCCN1C1CCN(c2ccnc(-c3ccccc3)n2)CC1	36.2%
CCOCCCC(=O)Nc1cc(C(N)=O)ccc1N1CCCCC1	-48%
CCN1CCN(CCNc2nc3ccc(C)cc3c(=O)n2C)CC1	10.7%
CNc1nc(CNC(=O)Nc2ccc(OC(C)C)cc2F)cs1	61.2%
Cc1cc(C)n(C2CN(CC(=O)N(C)Cc3ccc(C)o3)C2)n1	-6.24%
CCN1CCN(C)C2(CCN(C(=O)CC(F)(F)F)CC2)C1=O	0.797%
Cc1cccc(S(=O)(=O)N2CCC3(CC2)CC(N(C)C)CO3)c1 (stereo not given)	-126%
CC(C)NC(=O)[C@@H]1CN(Cc2nccs2)C[C@H]2OCC[C@H]21	-93.5%
Cn1cc(N2CC3(CCN(C(=O)c4cccn4C)CC3)OCC2=O)cn1	-81.1%
CC(=O)N1CCC2(CCN(Cc3ccc(Cl)c(C(F)(F)F)c3)CC2)C1	-81.9%
Cc1ncc(-c2ccnc(NCCc3ccc(F)cc3)n2)c(=O)[nH]1	-7.3%
CC(C)Nc1nc2c(s1)C(=O)CN(C(=O)NCc1ccccc1)C2	75.6%
COc1ccc2nc(CNC(=O)c3cc(C(C)C)no3)[nH]c2c1	-0.527%
CCn1cc(CN2CCCC(COc3ccc(F)cc3)C2)cn1 (stereo not given)	-59.6%
CCC(C(=O)N(Cc1ccccn1)C1CCCCC1)n1cccn1 (stereo not given)	-45.3%
CCNc1ncc(C(=O)N[C@@H](C)[C@H](O)c2ccccc2)cn1	-4.71%
CC(C)(C)c1cn(C2CCN(C3CCSC3)CC2)nn1 (stereo not given)	-3.99%
CCc1nc(N)nc(N(C)Cc2nncn2CCOC)c1C	-6.41%
Cc1cccc(N2CCN(CCC(=O)NCc3ccc(C)s3)CC2)c1	-0.432%
COc1ccc(Cl)cc1-n1cnc(CCNC(C)=O)c1	2.29%
COCCC(=O)NCC1COc2cc(OC)ccc2C1 (stereo not given)	0.0723%
Cc1cc(CNC(=O)CCCN2CCCCC2)n(C)n1	-10.3%

Compound	cytotoxicity at 10 µM
COCC(=O)N1CCCN(Cc2c(C)nc3ccc(Cl)cn23)CC1	5.39%
CN1CCc2[nH]nc(C(=O)N3CCC4(CCCO4)CC3)c2C1	-47.1%
Fc1cccc2ncnc(NCCCc3ccncc3)c12	7.02%
CCN(CCN(C)C)c1nc(CCN)nc2sc(C)c(C)c12	-1.78%
COc1ccc2c(c1)Cc1c-2nc(N)c(C#N)c1C1CCOC1 (stereo not given)	24.4%
CN1CCCC(CCC(=O)N2CCc3sc(C(=O)N(C)C)cc3C2)C1 (stereo not given)	1.42%
CC(C)N1CCC(C(=O)N2CCC(c3ccc(F)cc3)C2)CC1 (stereo not given)	-58.1%
NCC1Cc2cc(Oc3cc(F)c(CN4CCCC4)c(F)c3)ccc2O1 (stereo not given)	-8.97%
O=C(c1cn(CC(=O)N2CCCC2)c2ccccc12)C1CC1	14.2%
NC(=O)c1ccccc1-n1cc(-c2cccc(C(=O)O)c2)cn1	-5.65%
Cc1ccsc1CN(CCN(C)C)C(=O)c1cc2ccccc2[nH]1	-139%
CN(CC1CCCCO1)c1nc(-c2cccnc2)nc2c1CCNC2 (stereo not given)	3.01%
CC(=O)N1CCc2c(nc(N(C)C)nc2NCCCn2ccnc2C)C1	-7.42%
CNCc1cn(C2CCN(C(=O)NCc3ccco3)CC2)nn1	1.11%
COC(=O)Cn1c(C)cc(=O)c2cc(F)ccc21	2.63%
CCC(NC(=O)C1CCN(S(C)(=O)=O)CC1)c1ccc(OC)cc1 (stereo not given)	-1.82%
CCc1cc(N2CCC(n3cc(C(=O)NCC(C)C)nn3)CC2)ncn1	41.4%
Fc1ccc(CCC2CCCN(Cc3c[nH]cn3)C2)c(F)c1 (stereo not given)	-6.51%
COc1ccc(-c2cc[nH]n2)cc1CNC1CCCC1	-52.8%
CO[C@H]1C[C@@H](O)C12CCN(C(=O)CCCOc1ccccc1)CC2	-2.22%
O=C(NCc1cc(N2CCOCC2)ncn1)c1cccc(CO)n1	-7.76%
CC(C)n1ccnc1C1CCCN(c2ccnc3ccccc23)C1 (stereo not given)	38.4%

Compound	cytotoxicity at 10 µM
O=C(CNCCn1cccn1)NCC1(c2ccccc2)CCC1	-26.7%
Cc1ccc(CNCc2ccc(-n3nc(C)cc3C)nc2)cc1	-0.164%
c1ccc2sc(CN3CCOC(Cn4cccn4)C3)nc2c1 (stereo not given)	-10.2%
CNS(=O)(=O)c1cccc(CNc2nccc(C(F)(F)F)n2)c1	17.2%
CC(O)CNCc1ccc(OCc2ccc3c(c2)OCCO3)cc1 (stereo not given)	-4.61%
Cc1cc(F)ccc1-c1ccccc1CC1CNCCNC1=O (stereo not given)	5.08%
Clc1ccc(C2(CNC3=NCCN3)CCCCC2)cc1	38.2%
CCn1cc2c(n1)CN(Cc1nccs1)CC2COCC1CC1 (stereo not given)	6.07%
N#Cc1ccc(N2CCC3(CC2)CC(Oc2cccnc2)CO3)cc1 (stereo not given)	50.9%
Cn1cc(CNC2CCC(O)CC2)c(-c2cc3ccccc3o2)n1 (stereo not given)	-48%
COCCC1COC2(CCN(C(=O)c3ccncc3)CC2)C1 (stereo not given)	-74.9%
c1ccc(COC[C@@H]2CCC[C@]23CN(Cc2nccs2)CCO3)nc1	-65.4%
CCS(=O)(=O)N1CCC2(CC1)CN(CC1CCOC1)c1ccccc12 (stereo not given)	-85.9%
CC1=N[C@@]2(CC[C@@H]3CN(CC4CC4)C[C@@H]32)C(=O)N1CC(C)C	-84%
COc1cc(N2C[C@@H]3COC[C@]3(COc3ncccc3F)C2)ncn1	-67.5%
O=S(=O)(c1cccs1)N1CC[C@@H](O)[C@@H]1Cc1ccncc1	-72.8%
CCN(CC)Cc1cn2c(n1)CN(C(=O)Cc1ccsc1)CC2	-143%
CC(C)N(C)Cc1cn2c(n1)CN(C(=O)Cc1ccccc1)CC2	-135%
Cc1noc(C)c1CN1CC[C@@H](OCC2CC2)[C@@H](Cc2ccccc2)C1	11.5%
Cc1ccc(CN2CCn3cc(CN4CCN(C)CC4)nc3C2)cc1	-125%
CCOc1cc(C=Cc2ncc(C(=O)NC)s2)ccc1OC	-0.58%
CCOc1c(Br)cc(C2c3c(n[nH]c3C)N=C3COC(=O)C32)cc1OC (stereo not given)	47.1%
